Assay results taken from ChEMBL document CHEMBL1149833, “Lignans from Kadsura angustifolia” (J Nat Prod, 2008).

Columns and labels:
[1] = Cytotoxicity against human C8166 cells by MTT assay; format: cell-based
How it was run: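 MTT viability assay on C8166 cells, reported as CC50. It was run in parallel with the HIV-1 cytopathic-effect assay, with AZT as positive control.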

[2] = system: Human immunodeficiency virus 1; assay: Antiviral activity against HIV1 in human C8166 cells assessed as prevention of virus-induced cytopathic effect; format: functional, organism-based; settings: Human immunodeficiency virus 1, C8166
How it was run: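 HIV-1 infection of C8166 cells, with protection measured as inhibition of virus-induced cytopathic effects and reported as EC50. Cytotoxicity in the same cells was determined in parallel. AZT served as positive control.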

[3] = Selectivity index, Ratio of CC50 for human C8166 cells to EC50 for HIV1

Structure (SMILES)	CC50 [1] [µM]	EC50 [2] [µM]	Ratio [3]
C=CCc1cc(OC)c2c(c1)[C@H](CO)[C@@H](c1ccc(O)c(OC)c1)O2	38.1	13.1	
COc1cc2c(c(O)c1OC)-c1c(cc3c(c1OC)OCO3)[C@@H](O)[C@H](C)[C@H](C)C2 [BINANKADSURIN A]	227	3.86	
COc1cc2c(c(O)c1OC)-c1c(cc(O)c(OC)c1OC)[C@@H](O)[C@H](C)[C@H](C)C2 [DEANGELOYLSCHISANTHERIN F]	281	199	
COc1c2c(cc3c1-c1c(cc4c(c1OC)OCO4)[C@@H]1O[C@H]3[C@H](C)[C@@H]1C)OCO2 [EPOXIDESCHISANDRIN C]	220	9.35	
COc1c2c(cc3c1-c1c(cc4c(c1OC)OCO4)[C@@H](O)[C@@H](C)[C@@H](C)C3)OCO2 [GOMISIN R]	221	54.6	
COc1cc2c(c(O)c1OC)-c1c(cc(OC)c(OC)c1OC)[C@@H](OC(C)=O)[C@H](C)[C@H](C)[C@@H]2O [KADANGUSTIN A]	> 200	> 200	
COc1c2c(cc3c1-c1c(cc4c(c1OC)OCO4)[C@@H](OC(C)=O)[C@H](C)[C@H](C)[C@@H]3O)OCO2 [KADANGUSTIN B]	> 200	150	
COc1cc2c(c(O)c1OC)-c1c(cc(OC)c(OC)c1OC)[C@@H](OC(C)=O)[C@H](C)[C@](C)(O)[C@@H]2OC(=O)/C=C/c1ccccc1 [KADANGUSTIN C]	190	38.3	
COc1cc2c(c(O)c1OC)-c1c(cc(OC)c(OC)c1OC)[C@@H](OC(C)=O)[C@H](C)[C@H](C)[C@@H]2OC(=O)/C=C/c1ccccc1 [KADANGUSTIN D]	97.5	25.4	
COc1cc2c(c(O)c1OC)-c1c(cc(OC)c(OC)c1OC)[C@@H](OC(C)=O)[C@H](C)[C@H](C)[C@@H]2OC(=O)c1ccccc1 [KADANGUSTIN E]	138	60.8	
C/C=C(/C)C(=O)O[C@@H]1c2cc(OC)c(OC)c(O)c2-c2c(cc(OC)c(OC)c2OC)[C@@H](OC(C)=O)[C@H](C)[C@@H]1C [KADANGUSTIN F]	160	72.6	
C/C=C(\C)C(=O)O[C@@H]1c2cc(OC)c(OC)c(O)c2-c2c(cc(OC)c(OC)c2OC)[C@@H](OC(C)=O)[C@H](C)[C@@H]1C [KADANGUSTIN G]	72.2	25.7	
COc1ccc(CC(C)C(C)C(O)c2cc(O)c(OC)c(OC)c2)cc1OC (centres undefined) [KADANGUSTIN H]	30.7	27	
COc1cc(C(O)C(C)C(C)Cc2cc(OC)c3c(c2)OCO3)cc(O)c1OC (centres undefined) [KADANGUSTIN I]	35.1	21.5	
COc1ccc(C(c2ccc(OC)c(OC)c2)C(C)C(C)CO)cc1OC (centres undefined) [KADANGUSTIN J]	247	44.7	
COc1cc2c(c(OC)c1OC)-c1c(cc3c(c1OC)OCO3)[C@H]1O[C@@H]2[C@@H](C)[C@H]1C [KADSULIGNAN L]	361	26.2	
COc1cc2c(c(OC)c1OC)-c1c(cc(OC)c(OC)c1OC)[C@@H]1O[C@H]2[C@H](C)[C@@H]1C [KADSULIGNAN N]	382	43.6	
C/C=C(/C)C(=O)O[C@@H]1c2cc(OC)c(OC)c(OC)c2-c2c(cc3c(c2OC)OCO3)[C@@H](OC(C)=O)[C@H](C)[C@]1(C)O [KADSURARIN]	> 200	168	
COc1cc(C[C@@H](C)[C@@H](C)Cc2ccc(O)c(OC)c2)ccc1O [MESODIHYDROGUAIARETIC ACID]	49.1	15.6	
COc1ccc([C@H]2Oc3c(OC)cc(C=O)cc3[C@@H]2C)cc1O [PERSEAL F]	270	40.9	
C/C=C(/C)C(=O)Oc1c(OC)c(OC)cc2c1-c1c(cc(O)c(OC)c1OC)[C@@H](O)[C@H](C)[C@H](C)C2 [SCHISANTHERIN F]	> 200	95.2	
C/C=C(/C)C(=O)O[C@@H]1c2cc3c(c(OC)c2-c2c(cc4c(c2OC)OCO4)[C@@H](O)[C@H](C)[C@@H]1C)OCO3 [SCHISANTHERIN L]	> 200	138	
COc1c2c(cc3c1-c1c(cc4c(c1OC)OCO4)[C@@H](O)[C@@H](C)[C@@H](C)[C@@H]3O)OCO2 [SCHISANTHERIN P]	> 200	156	
COc1c2c(cc3c1-c1c(cc4c(c1OC)OCO4)[C@@H](O)[C@H](C)[C@H](C)C3=O)OCO2 [SCHISANTHERIN Q]	212	45.9	4.61
